Assay results: ChEMBL document CHEMBL5038600, “Discovery of M-1121 as an Orally Active Covalent Inhibitor of Menin-MLL Interaction Capable of Achieving Complete and Long-Lasting Tumor Regression” (J Med Chem, 2021)
Calls of active or inactive are those of the source. The rule behind the calls is not given here.

Assays:
[1] = Protein binding in human plasma at 1 uM incubated for 5 hrs by liquid chromatography-tandem mass spectrometry; type: ADME, cell-free
How it was run: (§1)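 Equilibrium dialysis: plasma spiked at 1 μM against dialysis buffer, shaken 5 h at 37 °C, with warfarin and quinidine (1 μM) as controls. Samples matrix-matched, quenched with acetonitrile containing imipramine internal standard, and analysed by LC-MS/MS. Percent bound computed from peak area ratios.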

MV4-11 [2] = assay: Anti-tumor activity against luciferase-tagged human MV4-11 cells xenografted in NCG mouse assessed as reduction in number of CD45+/CD33+ cells at 150 mg/kg, po administered daily for 4 days measured after 48 hrs by flow cytometry; type: functional, organism-based; conditions: time 4.0 day
How it was run: (§2)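 Female NCG mice, 5–6 weeks old, given 5×10^6 luciferase-tagged MV4;11 cells IV via tail vein. Randomized at log-phase disease (day 27). Dosed 150 mg/kg oral gavage daily for 4 days in MC/Tween 80 vehicle. Read-outs 48 h after the last dose, five mice per group, mean ± SEM: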

Menin (Homo sapiens) [3] = biological target: T1, Menin (Homo sapiens) (UniProt O00255); assay: Binding affinity to recombinant human menin protein assessed as covalent complex formation incubated for 10 mins by LC/MS analysis; set-up: concentration or dose not given beside the values
T1 sequence (whole entry): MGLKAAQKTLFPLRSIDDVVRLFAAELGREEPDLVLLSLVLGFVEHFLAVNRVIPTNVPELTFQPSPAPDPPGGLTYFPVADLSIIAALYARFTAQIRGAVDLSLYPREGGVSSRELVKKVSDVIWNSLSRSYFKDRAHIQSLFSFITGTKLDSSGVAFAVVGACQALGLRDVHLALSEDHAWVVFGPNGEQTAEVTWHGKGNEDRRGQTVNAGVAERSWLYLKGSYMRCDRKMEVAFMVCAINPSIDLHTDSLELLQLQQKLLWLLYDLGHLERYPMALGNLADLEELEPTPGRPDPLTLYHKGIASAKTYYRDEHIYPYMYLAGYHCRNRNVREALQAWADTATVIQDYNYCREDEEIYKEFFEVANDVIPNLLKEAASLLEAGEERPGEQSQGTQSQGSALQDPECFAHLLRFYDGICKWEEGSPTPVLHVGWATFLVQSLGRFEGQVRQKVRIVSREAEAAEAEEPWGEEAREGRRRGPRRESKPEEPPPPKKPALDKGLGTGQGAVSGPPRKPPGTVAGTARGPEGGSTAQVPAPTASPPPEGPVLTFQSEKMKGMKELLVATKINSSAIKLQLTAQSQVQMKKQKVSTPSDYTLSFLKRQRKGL

[4] = AUC (0 to infinity) in C57BL/6 mouse at 1 mg/kg, iv; type: ADME, organism-based; set-up: time infinity, route intravenous, dose 1 mg/kg; conditions: in vivo
How it was run: (§3)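 Female C57BL/6 mice, single IV dose of 1 mg/kg given as a solution in 10% NMP, 10% Solutol HS15 and 80% saline. Parameters come from the plasma concentration–time profile.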

[5] = GSH reactivity in pH 7.4 assessed as conjugation half life at pH 7.4; type: physicochemical
[6] = Tmax in C57BL/6 mouse at 5 mg/kg, po; type: ADME, organism-based; conditions: in vivo
How it was run: (§4)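 Female C57BL/6 mice, single oral dose of 5 mg/kg in 0.5% methyl cellulose + 0.2% Tween 80 (w/w). Bioavailability is calculated against the 1 mg/kg IV arm.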

[7] = Clearance in C57BL/6 mouse at 1 mg/kg, iv; type: ADME, organism-based; conditions: in vivo; how it was run: as §3
HL-60 = assay: Anti-proliferative activity against human HL-60 cells harboring MLL wild-type protein assessed as cell growth inhibition measured after 4 days by Cell Titre Glo Luminescent Cell viability assay; type: functional, cell-based; conditions: HL-60, 96 h
How it was run: (§5)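 Leukemia lines plated in triplicate in RPMI 1640 at 37 °C, 5% CO2. 9-point dose response from 10 μM top concentration with 1:3 serial dilutions, 0.1% DMSO final; DMSO vehicle control column. Cellular ATP read by CellTiter-Glo at day 0 and after 4 days. Averages from three independent experiments.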

[8] = AUC (0 to infinity) in C57BL/6 mouse at 5 mg/kg, po; type: ADME, organism-based; set-up: route oral, time infinity, dose 5 mg/kg; conditions: in vivo; how it was run: as §4
Menin (Homo sapiens) [9] = biological target: T1, Menin (Homo sapiens); assay: Binding affinity to recombinant human menin protein assessed as covalent complex formation measured after overnight incubation by LC/MS analysis; set-up: concentration or dose not given beside the values
KOPN-8 = assay: Anti-proliferative activity against human KOPN-8 cells harboring MLL/ENL fusion protein assessed as cell growth inhibition measured after 4 days by Cell Titre Glo Luminescent Cell viability assay; type: functional, cell-based; conditions: KOPN-8, 96 h; how it was run: as §5
[10] = Volume of distribution at steady state in C57BL/6 mouse at 1 mg/kg, iv; type: ADME, organism-based; conditions: in vivo, read-out: Vdss; how it was run: as §3
MV4-11 [11] = assay: Suppression of MEIS1 gene expression in human MV4-11 cells at 30 nM measured after 24 hrs by qRT-PCR analysis; type: functional, cell-based
[12] = Anti-proliferative activity against human OCI-AML-4 cells harboring MLL-ENL fusion protein assessed as cell growth inhibition measured after 4 days by Cell Titre Glo Luminescent Cell viability assay; type: functional, cell-based; conditions: OCI-AML-4, 96 h; how it was run: as §5
MV4-11 [13] = assay: Anti-proliferative activity against human MV4-11 cells harboring MLL/AF4 fusion protein assessed as cell growth inhibition measured after 4 days by Cell Titre Glo Luminescent Cell viability assay; type: functional, cell-based; conditions: MV4-11, 96 h
Menin (Homo sapiens) [14] = biological target: T1, Menin (Homo sapiens); assay: Binding affinity to recombinant human menin protein assessed as covalent complex formation incubated for 30 mins by LC/MS analysis; set-up: concentration or dose not given beside the values
[15] = Protein binding in mouse plasma at 1 uM incubated for 5 hrs by liquid chromatography-tandem mass spectrometry; type: ADME, cell-free; how it was run: as §1
SEM cells = assay: Anti-proliferative activity against human SEM cells harboring MLL/AF4 fusion protein assessed as cell growth inhibition measured after 4 days by Cell Titre Glo Luminescent Cell viability assay; type: functional, cell-based; conditions: 96 h; how it was run: as §5
[16] = Protein binding in rat plasma at 1 uM incubated for 5 hrs by liquid chromatography-tandem mass spectrometry; type: ADME, cell-free; how it was run: as §1
[17] = Toxicity in NCG mouse xenografted with luciferase-tagged MV4-11 cells assessed as change in body weight at 150 mg/kg, po administered daily for 4 days measured after 48 hrs; type: organism-based; conditions: in vivo, 96 h, time 4 day; how it was run: as §2
MV4-11 [18] = assay: Anti-tumor activity against human MV4-11 cells xenografted in SCID mouse assessed as tumor regrowth at 300 mg/kg, po qd administered daily for 15 days; type: functional, organism-based; conditions: time 15.0 day
How it was run: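 Female C.B-17 SCID mice, 5–6 weeks old, implanted subcutaneously in the right flank with 5×10^6 MV4;11 cells in 1:1 Matrigel. Randomized at about 200 mm3. Dosed 300 mg/kg by oral gavage once daily for 15 days in 0.5% MC (400 cP) + 0.2% Tween 80 at 10 mL/kg. Body weight measured daily; caliper volume (0.5×W×W×L) three times weekly.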

Menin (Homo sapiens) [19] = biological target: T1, Menin (Homo sapiens); assay: Binding affinity to recombinant human menin protein assessed as covalent complex formation incubated for 1 hrs by LC/MS analysis; set-up: concentration or dose not given beside the values
How it was run: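 Menin (25 mg/mL in 25 mM Tris pH 8.0, 150 mM NaCl, 5 mM DTT) incubated with compound at a 1:1.2 protein:compound molar ratio for 1 h or overnight at 4 °C. Diluted to 1 mg/mL, then reverse-phase C4 LC with a 5–100% MeCN/0.2% formic acid gradient and Q-TOF mass spectrometry to detect the covalent adduct.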

- PPB [1]: 90.7%
- Activity (Menin (Homo sapiens) [3]): 27%
- AUC(0-inf) [4]: 17600 ng·h/mL
- t1/2 [5]: 1.48 h
- Tmax [6]: 2 h
- clearance [7]: 0.945 mL/min/kg
- IC50 (HL-60): > 10000 nM
- AUC(0-inf) [8]: 43600 ng·h/mL
- Activity (Menin (Homo sapiens) [9]): 100%
- Vd [10]: 0.33 L/kg
- IC50 (MV4-11 [13]): 10.3 nM
- Activity (Menin (Homo sapiens) [14]): 59%
- PPB [15]: 99.3%
- PPB [16]: 87.5%
- Activity (Menin (Homo sapiens) [19]): 66%
Compound: C=CC(=O)N1C[C@@H]2C[C@H]1CN2S(=O)(=O)c1ccc(N2CC(CN3CCC([C@@](CN4CCC4)(c4cccc(F)c4)[C@H]4CCC[C@@H]4NC(=O)OC)CC3)(OC)C2)cc1
- Activity (MV4-11 [2]): Active
- IC50 (KOPN-8): 110 nM
- inhibition (MV4-11 [11]): Active
- IC50 [12]: 3 nM
- IC50 (SEM cells): 51 nM
- Activity [17]: Non-Toxic
- Activity (MV4-11 [18]): Active
